Bioassay records (PubChem BioAssay)
Only some compounds are listed: those with a hit (about 1.1% of all), similar ones and a draw of the others.
CAL PDZ FP-1 – blocks peptide binding to the human CAL PDZ domain | Q9HD26 | AID 602252 | purified CAL PDZ, TMR-peptide fluorescence polarization, 1 h | inhibition, % at 24.9 µM | hit rate 0.92% among 300,000;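 active means mean inhibition of at least 30% with at least half of replicates also reaching 30%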
PglD DTNB – blocks C. jejuni PglD acetyltransferase activity | hit rate 0.098% among 360,000 | AID 602405 | purified PglD enzyme, DTNB colorimetric CoA detection | inhibition, % at 12.5 µM; in the data active means inhibition above about 16%, passing the limit was not always enough
CAL PDZ FP-2 – blocks peptide binding to human CAL PDZ domain; AID 504414; hit rate 0.02% among 330,000; purified CAL PDZ, TMR-peptide fluorescence polarization, 1 h; Q9HD26; inhibition, % at 20 µM;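 active means highest replicate inhibition of at least 40%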
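Test system: tagged CAL PDZ domain / Buffer or medium: sodium phosphate/NaCl buffer pH 7.4 with TCEP, IgG, Thesit / Reagent: TMR-labelled reporter peptide T*-PRC34 bound in PDZ groove / Compound dosing: single point, 20 µM / Schedule: 1 h incubation at room temperature before polarization reading / Technique: fluorescence polarization (mP) / Benchmarks: unlabelled peptide, DMSO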
miR122 inh – miR-122 inhibition in Huh7 cells | activation (reporter increase), % at 12.5 µM | hit rate 0.3% among 340,000 | Huh7 miR-122 Renilla luciferase sensor, 48 h; neutral wells = 0, positive control = 100;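 active means mean replicate activation score at least 90 and every replicate individually at or above 90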;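 further: higher luciferase means less miR-122 activity so hits act as miR-122 inhibitors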
Cneo AK release – causes C. neoformans cell lysis. adenylate kinase release luminescence, 4 h; normalised: neutral wells 0, clomiphene wells 100. lysis activity, % at 15 µM. hit rate 0.2% among 360,000. AID 651654;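 active means mean lysis activity across replicates of at least 80%, whatever share of replicates individually reach that level; inactive means mean lysis activity below 80%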
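Assay system: Cryptococcus neoformans yeast cells / Dosing: single-point compound dose / Timing: 4 h at 37 °C static, read 1 h later / Measured by: luminescence of released adenylate kinase using an AK detection reagent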
A number is an active result; - = inactive; . = no result shown; [ ] = remark or other dose.

SMILES | CAL PDZ FP-1 | PglD DTNB | CAL PDZ FP-2 | miR122 inh | Cneo AK release
Cc1ccc(C(c2nnnn2C2CCCCC2)N2CCc3ccccc32)cc1 (stereo unspecified) | 74 | . | - | . | .
O=S(=O)(c1ccccc1)N1C[C@H]2[C@@H](c3ccccc31)[C@H](CO)N2Cc1ccc2c(c1)OCO2 | . | - | . | - | -
COCCCNC1CS(=O)(=O)CC1O (stereo unspecified) | 73 | - | - | - | -
O=C(CSc1nc2ccc([N+](=O)[O-])cc2[nH]1)NC1CCCCCC1 | - | - | - | 328 | -
COc1ccc(OC)c(-c2oc3ccccc3c(=O)c2O)c1 | - | - | - | - | -
O=C(O)c1cc(NC(=O)c2cccc(N3C(=O)c4ccccc4C3=O)c2)cc(C(=O)O)c1 | - | - | - | - | -
Cc1ccc(S(=O)(=O)n2nc(C)c(Br)c2C)c(C)c1C | - | . | - | 105 | .
COCc1cn(CC[C@@H]2CC[C@@H](NC(=O)Nc3ccc(Cl)cc3)[C@@H](CO)O2)nn1 | . | - | . | . | -
CCOc1ccccc1C(=O)N[C@H](C(=O)OCc1csc(CC(=O)Nc2ccc(C)cc2)n1)C(C)C | - | - | - | - | -
COCC(=O)NC[C@H]1N[C@H](CO)[C@@H]1c1ccc(C2=CCCCC2)cc1 | . | - | . | - | -
Cc1c(C(=O)Oc2cccc3cccnc23)oc2ccccc12 | 39.4 | - | - | - | -
OC[C@@H]1Nc2ccc(C#Cc3ccc(F)cc3)cc2[C@H]2[C@@H]1CCN2Cc1nccs1 | . | - | . | - | -
CC(=O)N1CCN(C(=S)c2ccc(Cl)cc2)CC1 | 43 | . | - | . | .
Cc1ccc(C(=O)NN2C(=O)c3ccc(S(=O)(=O)c4ccc(C(=O)O)cc4)cc3C2=O)cc1 | 47 | - | - | - | -
Cc1c(C(=O)Nc2ccccn2)oc2ccccc12 | . | - | - | 94.9 | -
O=S(=O)(c1ccccc1)N1C[C@H]2[C@@H](c3ccccc31)[C@@H](CO)N2Cc1ccc2c(c1)OCO2 | . | - | . | 140[16.7 µM] | -
Cc1ccccc1N1CCN(C2CCCN(C(=O)c3csc(C(C)C)n3)C2)CC1 (stereo unspecified) | 54 | - | - | - | -
COc1ccc(C)cc1NC(=O)NC1CCCCCCC1 | - | - | - | - | -
COc1ccc(/C=C/C(=O)c2ccc3c(c2)OCO3)c(OC)c1 | - | - | - | 145 | -
COc1cc(C(=O)NC(=S)Nc2ccccc2N2CCOCC2)cc(OC)c1OC | - | - | - | . | 80
O=C(CCCn1c(=O)[nH]c2cc(Cl)ccc2c1=O)NC1CCCCCCC1 | 53.1 | - | - | - | -
COc1ccccc1OCC(=O)N1CCCC(Nc2cccc(F)c2)C1 (stereo unspecified) | . | - | - | . | -
C[C@H](CO)N1C[C@H](C)[C@H](CN(C)Cc2ccc(C(=O)O)cc2)Oc2ccc(NC(=O)CCN3CCOCC3)cc2C1=O | . | - | . | - | -
CC[C@]12c3[nH]c4cc(CCC(=O)N(C)C)ccc4c3CCN1C(=O)[C@@H](CC(=O)NCCCOC)C[C@@H]2C(=O)N1CCN(C(=O)C2CC2)CC1 | 32 | - | - | - | -
CC(=O)Nc1ccc(NS(=O)(=O)c2ccc(-c3cnc(C4CC4)o3)cc2)cc1 | - | - | - | - | -
SMILES | CAL PDZ FP-1 | PglD DTNB | CAL PDZ FP-2 | miR122 inh | Cneo AK release
O=C(NCC[C@H]1CC[C@@H](NC(=O)c2cccnc2)[C@H](CO)O1)Nc1ccc(F)cc1 | . | - | . | . | -
Cc1c(C(=O)N2CCOCC2)c(S(=O)(=O)Nc2ccc(C(C)C)cc2)c(C)n1C | 48 | - | - | - | -
Cc1ccc([N+](=O)[O-])cc1N(CC(=O)Nc1ccc(S(=O)(=O)Nc2cccc(C(F)(F)F)c2)cc1)S(C)(=O)=O | . | - | - | 123.1 | -
Cc1ccccc1SCC(=O)NCC(c1ccc(F)cc1)N1CCOCC1 (stereo unspecified) | 53.4 | - | - | - | -
CC(C)C#Cc1ccc2c(c1)O[C@@H](CN(C)C(=O)Cc1ccccn1)[C@H](C)CN([C@H](C)CO)S2(=O)=O | . | - | . | - | -
CC(=O)C1=C(C)NC(=S)NC1c1cc([N+](=O)[O-])ccc1O (stereo unspecified) | 64 | - | - | - | -
O=C(Nc1nnc([C@H]2C[C@H](O)[C@@H](CO)O2)s1)C(c1ccccc1)c1ccccc1 | . | - | . | - | -
C[C@H](CO)N1C[C@H](C)[C@H](CN(C)Cc2cccnc2)Oc2ncc(C#CC3(O)CCCC3)cc2C1=O | . | - | . | - | 98
O=C(CN1CCN(c2ccccn2)CC1)Nc1cccc(F)c1 | - | - | . | - | -
